Source: ChEMBL document CHEMBL2380291, “Synthesis, 18F-radiolabeling, and in vivo biodistribution studies of N-fluorohydroxybutyl isatin sulfonamides using positron emission tomography” (J Med Chem, 2013)
Activity calls are given as the source filed them. The calls are words filed in the database; no cut-off is given here.

Columns and labels:
[1] = molecular target: T1, Caspase-1 (Homo sapiens) (UniProt P29466); experiment: Inhibition of human recombinant caspase-1 assessed as Ac-YVAD-AMC conversion to 7-amino-4-methylcoumarin incubated for 10 mins prior to substrate addition measured after 10 mins by spectrophotometric analysis
T1 sequence (whole entry): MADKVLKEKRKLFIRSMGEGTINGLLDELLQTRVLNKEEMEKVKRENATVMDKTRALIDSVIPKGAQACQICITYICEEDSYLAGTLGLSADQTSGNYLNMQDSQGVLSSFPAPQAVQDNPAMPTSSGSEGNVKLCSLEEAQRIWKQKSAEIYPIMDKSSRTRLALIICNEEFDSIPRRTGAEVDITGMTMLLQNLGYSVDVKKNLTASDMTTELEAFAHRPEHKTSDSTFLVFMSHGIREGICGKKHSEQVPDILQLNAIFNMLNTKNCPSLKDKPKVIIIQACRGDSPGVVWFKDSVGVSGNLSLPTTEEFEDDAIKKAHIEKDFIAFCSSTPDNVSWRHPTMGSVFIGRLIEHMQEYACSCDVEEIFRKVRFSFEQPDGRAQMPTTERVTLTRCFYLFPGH
In short: (§1)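 Recombinant caspase diluted to 0.5 unit per assay (500 pmol substrate converted in 60 min), preincubated 10 min at 37 °C in reaction buffer with inhibitor in DMSO at single final concentrations spanning 5 pM to 500 μM. Peptide substrate then added (final 10 μM) and reacted 10 min. IC50 obtained by nonlinear regression.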

[2] = molecular target: T2, Caspase-7 (Homo sapiens, UniProt P55210); experiment: Inhibition of human recombinant caspase-7 assessed as Ac-DEVD-AMC conversion to 7-amino-4-methylcoumarin incubated for 10 mins prior to substrate addition measured after 10 mins by spectrophotometric analysis; in short: as §1
T2 sequence (P55210 whole entry): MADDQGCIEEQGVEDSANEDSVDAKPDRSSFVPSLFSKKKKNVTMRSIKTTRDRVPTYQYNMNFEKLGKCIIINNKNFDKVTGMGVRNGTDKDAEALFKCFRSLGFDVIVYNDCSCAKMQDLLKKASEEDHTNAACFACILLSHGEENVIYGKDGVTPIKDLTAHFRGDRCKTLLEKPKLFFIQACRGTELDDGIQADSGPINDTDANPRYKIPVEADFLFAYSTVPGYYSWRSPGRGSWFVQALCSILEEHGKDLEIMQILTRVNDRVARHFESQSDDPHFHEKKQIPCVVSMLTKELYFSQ

[3] = molecular target: T3, Caspase-6 (Homo sapiens) (UniProt P55212); experiment: Inhibition of human recombinant caspase-6 assessed as Ac-VEID-AMC conversion to 7-amino-4-methylcoumarin incubated for 10 mins prior to substrate addition measured after 10 mins by spectrophotometric analysis; in short: as §1
T3 sequence (whole entry): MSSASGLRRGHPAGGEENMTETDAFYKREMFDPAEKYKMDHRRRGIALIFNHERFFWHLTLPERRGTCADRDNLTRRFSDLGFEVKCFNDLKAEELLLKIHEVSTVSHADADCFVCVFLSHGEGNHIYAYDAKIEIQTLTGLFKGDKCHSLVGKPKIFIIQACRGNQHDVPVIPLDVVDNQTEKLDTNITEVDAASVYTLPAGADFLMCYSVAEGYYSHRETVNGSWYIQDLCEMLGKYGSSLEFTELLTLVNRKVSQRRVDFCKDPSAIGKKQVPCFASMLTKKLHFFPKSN

[4] = molecular target: T4, Caspase-3 (Homo sapiens, UniProt P42574); experiment: Inhibition of human recombinant caspase-3 assessed as Ac-DEVD-AMC conversion to 7-amino-4-methylcoumarin incubated for 10 mins prior to substrate addition measured after 10 mins by spectrophotometric analysis; in short: as §1
T4 sequence (P42574 whole entry): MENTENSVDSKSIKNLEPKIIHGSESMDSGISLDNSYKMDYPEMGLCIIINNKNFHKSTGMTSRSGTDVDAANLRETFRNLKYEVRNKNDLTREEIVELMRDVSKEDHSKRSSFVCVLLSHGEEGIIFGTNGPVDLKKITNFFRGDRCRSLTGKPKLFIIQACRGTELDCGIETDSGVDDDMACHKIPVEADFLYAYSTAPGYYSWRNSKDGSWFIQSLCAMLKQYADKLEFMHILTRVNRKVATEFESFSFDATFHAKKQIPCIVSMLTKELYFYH

[5] = system: Heart; experiment: Biodistribution in mouse heart at 9.8 MBq, iv after 36 seconds by PET/CT analysis; assay type: ADME, organism-based; conditions: in vivo, 0.01 h
In short: (§2)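 Wild-type mice given tracer by tail vein injection through a pump-driven saline flush (300 μL/min) while PET list-mode acquisition started. CT-defined 3D volumes of interest over organs transferred to coregistered PET data. Uptake expressed as percentage injected dose: counts per mL in VOI divided by total counts in mouse, times 100% ID/mL.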

[6] = system: Mus musculus; experiment: Biodistribution in mouse urinary bladder at 9.8 MBq, iv after 6 to 96 mins by PET/CT analysis; assay type: ADME, organism-based; conditions: in vivo; in short: as §2
[7] = system: Blood; experiment: Biodistribution in mouse blood at 9.8 MBq, iv up to 30 mins by PET/CT analysis; assay type: ADME, organism-based; conditions: in vivo, 0.5 h; in short: as §2
[8] = system: Mus musculus; experiment: Biodistribution in mouse gall bladder at 9.8 MBq, iv after 6 to 96 mins by PET/CT analysis; assay type: ADME, organism-based; conditions: in vivo; in short: as §2
[9] = system: Liver; experiment: Biodistribution in mouse liver at 9.8 MBq, iv after 6 mins by PET/CT analysis; assay type: ADME, organism-based; conditions: in vivo, 0.1 h; in short: as §2
[10] = system: Kidney; experiment: Biodistribution in mouse kidney at 9.8 MBq, iv after 6 mins by PET/CT analysis; assay type: ADME, organism-based; conditions: in vivo, 0.1 h; in short: as §2
[11] = system: Intestine; experiment: Biodistribution in mouse intestine at 9.8 MBq, iv after 6 to 96 mins by PET/CT analysis; assay type: ADME, organism-based; conditions: in vivo; in short: as §2
[12] = system: Lung; experiment: Biodistribution in mouse lung at 9.8 MBq, iv after 36 seconds by PET/CT analysis; assay type: ADME, organism-based; conditions: in vivo, 0.01 h; in short: as §2

Row | SMILES | inhibition [1] | IC50 [2] [nM] | inhibition [3] | IC50 [4] [nM] | Drug uptake [5] [%ID/ml] | Drug uptake [6] | Drug uptake [7] | Drug uptake [8] | Drug uptake [9] [%ID/ml] | Drug uptake [10] [%ID/ml] | Drug uptake [11] | Drug uptake [12] [%ID/ml]
1 | COC[C@@H]1CCCN1S(=O)(=O)c1ccc2c(c1)C(=O)C(=O)N2CC[C@@H](O)C[18F] |  |  |  |  | 3.6 | Active | Active | Active | 12 | 5.2 | Active | 3
2 | COC[C@@H]1CCCN1S(=O)(=O)c1ccc2c(c1)C(=O)C(=O)N2CC[C@H](O)CF | Active | 27 | Active | 23.3 |  |  |  |  |  |  |  | 
3 | COC[C@@H]1CCCN1S(=O)(=O)c1ccc2c(c1)C(=O)C(=O)N2CC[C@@H](O)CF | Active | 296 | Active | 25.9 |  |  |  |  |  |  |  | 

Other lines, results leading:

Row | inhibition [1] | IC50 [2] [nM] | inhibition [3] | IC50 [4] [nM] | Drug uptake [5] [%ID/ml] | Drug uptake [6] | Drug uptake [7] | Drug uptake [8] | Drug uptake [9] [%ID/ml] | Drug uptake [10] [%ID/ml] | Drug uptake [11] | Drug uptake [12] [%ID/ml] | SMILES
4 | Active | 128 | Active | 187 |  |  |  |  |  |  |  |  | COC[C@@H]1CCCN1S(=O)(=O)c1ccc2c(c1)C(=O)C(=O)N2CC[C@@H](O)CO
5 | Active | 103 | Active | 106 |  |  |  |  |  |  |  |  | COC[C@@H]1CCCN1S(=O)(=O)c1ccc2c(c1)C(=O)C(=O)N2CC[C@H](O)CO
6 | Active | 0.951 | Active | 11.8 |  |  |  |  |  |  |  |  | COC[C@@H]1CCCN1S(=O)(=O)c1ccc2c(c1)C(=O)C(=O)N2CC[C@H](F)CO
7 | Active | 71 | Active | 56 |  |  |  |  |  |  |  |  | COC[C@@H]1CCCN1S(=O)(=O)c1ccc2c(c1)C(=O)C(=O)N2CC[C@@H](F)CO
